# From ChEMBL document CHEMBL1145439, “Fluorine-18-labeled benzamide analogues for imaging the sigma2 receptor status of solid tumors with positron emission tomography” (J Med Chem, 2007)
# Experiments:
# [1] = Tumor to fat ratio of the drug in mouse EMT6 tumor bearing BALB/c mouse at 10 to 20 uCi after 2 hrs; type: ADME
# Summary of the method: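 Tumor-bearing female Balb/c mice (EMT-6 s.c. allograft, ~0.2 cm3) given 10-20 µCi 18F tracer in saline i.v. via tail vein; ≥4 per group; killed 120 min later. Tissues weighed and gamma-counted; ratio = tumor %ID/g divided by that organ's %ID/g.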
# Blood [2] = assay: Biodistribution in blood of mouse EMT6 tumor bearing BALB/c mouse at 10 to 20 uCi after 5 mins; type: ADME, organism-based; conditions: in vivo
# Summary of the method: (§1)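 EMT-6 cells (5×10^5 in 100 µL PBS) implanted s.c. in scapular region of female Balb/c mice (~2 months, 17-22 g); studied 7-10 days later at ~0.2 cm3 tumor. 18F tracer 10-20 µCi in 100-150 µL saline via tail vein; ≥4 mice per time point; tissue removed at sacrifice, weighed, gamma-counted; %ID/g calculated.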
# Blood [3] = assay: Biodistribution in blood of mouse EMT6 tumor bearing BALB/c mouse at 10 to 20 uCi after 30 mins; type: ADME, organism-based; conditions: in vivo, 0.5 h; summary of the method: as §1
# Blood [4] = assay: Biodistribution in blood of mouse EMT6 tumor bearing BALB/c mouse at 10 to 20 uCi after 60 mins; type: ADME, organism-based; conditions: in vivo, 1 h; summary of the method: as §1
# Blood [5] = assay: Biodistribution in blood of mouse EMT6 tumor bearing BALB/c mouse at 10 to 20 uCi after 120 mins; type: ADME, organism-based; conditions: in vivo, 2 h; summary of the method: as §1
# Lung [6] = assay: Biodistribution in lung of mouse EMT6 tumor bearing BALB/c mouse at 10 to 20 uCi after 5 mins; type: ADME, organism-based; conditions: in vivo; summary of the method: as §1
# Lung [7] = assay: Biodistribution in lung of mouse EMT6 tumor bearing BALB/c mouse at 10 to 20 uCi after 30 mins; type: ADME, organism-based; conditions: in vivo, 0.5 h; summary of the method: as §1
# Lung [8] = assay: Biodistribution in lung of mouse EMT6 tumor bearing BALB/c mouse at 10 to 20 uCi after 60 mins; type: ADME, organism-based; conditions: in vivo, 1 h; summary of the method: as §1
# Lung [9] = assay: Biodistribution in lung of mouse EMT6 tumor bearing BALB/c mouse at 10 to 20 uCi after 120 mins; type: ADME, organism-based; conditions: in vivo, 2 h; summary of the method: as §1
# Liver [10] = assay: Biodistribution in liver of mouse EMT6 tumor bearing BALB/c mouse at 10 to 20 uCi after 5 mins; type: ADME, organism-based; conditions: in vivo; summary of the method: as §1
# Liver [11] = assay: Biodistribution in liver of mouse EMT6 tumor bearing BALB/c mouse at 10 to 20 uCi after 30 mins; type: ADME, organism-based; conditions: in vivo, 0.5 h; summary of the method: as §1
# Liver [12] = assay: Biodistribution in liver of mouse EMT6 tumor bearing BALB/c mouse at 10 to 20 uCi after 60 mins; type: ADME, organism-based; conditions: in vivo, 1 h; summary of the method: as §1
# Liver [13] = assay: Biodistribution in liver of mouse EMT6 tumor bearing BALB/c mouse at 10 to 20 uCi after 120 mins; type: ADME, organism-based; conditions: in vivo, 2 h; summary of the method: as §1
# Kidney [14] = assay: Biodistribution in kidney of mouse EMT6 tumor bearing BALB/c mouse at 10 to 20 uCi after 5 mins; type: ADME, organism-based; conditions: in vivo; summary of the method: as §1
# Kidney [15] = assay: Biodistribution in kidney of mouse EMT6 tumor bearing BALB/c mouse at 10 to 20 uCi after 30 mins; type: ADME, organism-based; conditions: in vivo, 0.5 h; summary of the method: as §1
# Kidney [16] = assay: Biodistribution in kidney of mouse EMT6 tumor bearing BALB/c mouse at 10 to 20 uCi after 60 mins; type: ADME, organism-based; conditions: in vivo, 1 h; summary of the method: as §1
# Kidney [17] = assay: Biodistribution in kidney of mouse EMT6 tumor bearing BALB/c mouse at 10 to 20 uCi after 120 mins; type: ADME, organism-based; conditions: in vivo, 2 h; summary of the method: as §1
# Muscle tissue [18] = assay: Biodistribution in muscle of EMT6 tumor bearing BALB/c mouse at 10 to 20 uCi after 5 mins; type: ADME, organism-based; conditions: in vivo; summary of the method: as §1
# Muscle tissue [19] = assay: Biodistribution in muscle of mouse EMT6 tumor bearing BALB/c mouse at 10 to 20 uCi after 30 mins; type: ADME, organism-based; conditions: in vivo, 0.5 h; summary of the method: as §1
# Muscle tissue [20] = assay: Biodistribution in muscle of mouse EMT6 tumor bearing BALB/c mouse at 10 to 20 uCi after 60 mins; type: ADME, organism-based; conditions: in vivo, 1 h; summary of the method: as §1
# Muscle tissue [21] = assay: Biodistribution in muscle of mouse EMT6 tumor bearing BALB/c mouse at 10 to 20 uCi after 120 mins; type: ADME, organism-based; conditions: in vivo, 2 h; summary of the method: as §1
# Adipose tissue [22] = assay: Biodistribution in fat of mouse EMT6 tumor bearing BALB/c mouse at 10 to 20 uCi after 5 mins; type: ADME, organism-based; conditions: in vivo; summary of the method: as §1
# Adipose tissue [23] = assay: Biodistribution in fat of mouse EMT6 tumor bearing BALB/c mouse at 10 to 20 uCi after 30 mins; type: ADME, organism-based; conditions: in vivo, 0.5 h; summary of the method: as §1
# Adipose tissue [24] = assay: Biodistribution in fat of mouse EMT6 tumor bearing BALB/c mouse at 10 to 20 uCi after 60 mins; type: ADME, organism-based; conditions: in vivo, 1 h; summary of the method: as §1
# Adipose tissue [25] = assay: Biodistribution in fat of mouse EMT6 tumor bearing BALB/c mouse at 10 to 20 uCi after 120 mins; type: ADME, organism-based; conditions: in vivo, 2 h; summary of the method: as §1
# Heart [26] = assay: Biodistribution in heart of mouse EMT6 tumor bearing BALB/c mouse at 10 to 20 uCi after 5 mins; type: ADME, organism-based; conditions: in vivo; summary of the method: as §1
# Heart [27] = assay: Biodistribution in heart of mouse EMT6 tumor bearing BALB/c mouse at 10 to 20 uCi after 30 mins; type: ADME, organism-based; conditions: in vivo, 0.5 h; summary of the method: as §1
# Heart [28] = assay: Biodistribution in heart of mouse EMT6 tumor bearing BALB/c mouse at 10 to 20 uCi after 60 mins; type: ADME, organism-based; conditions: in vivo, 1 h; summary of the method: as §1
# Heart [29] = assay: Biodistribution in heart of EMT6 tumor bearing BALB/c mouse at 10 to 20 uCi after 120 mins; type: ADME, organism-based; conditions: in vivo, 2 h; summary of the method: as §1
# Brain [30] = assay: Biodistribution in brain of EMT6 tumor bearing BALB/c mouse at 10 to 20 uCi after 5 mins; type: ADME, organism-based; conditions: in vivo; summary of the method: as §1
# Brain [31] = assay: Biodistribution in brain of EMT6 tumor bearing BALB/c mouse at 10 to 20 uCi after 30 mins; type: ADME, organism-based; conditions: in vivo, 0.5 h; summary of the method: as §1
# Brain [32] = assay: Biodistribution in brain of EMT6 tumor bearing BALB/c mouse at 10 to 20 uCi after 60 mins; type: ADME, organism-based; conditions: in vivo, 1 h; summary of the method: as §1
# Brain [33] = assay: Biodistribution in brain of mouse EMT6 tumor bearing BALB/c mouse at 10 to 20 uCi after 120 mins; type: ADME, organism-based; conditions: in vivo, 2 h; summary of the method: as §1
# Bone [34] = assay: Biodistribution in bone of mouse EMT6 tumor bearing BALB/c mouse at 10 to 20 uCi after 5 mins; type: ADME, organism-based, Bone element; conditions: in vivo; summary of the method: as §1
# Bone [35] = assay: Biodistribution in bone of mouse EMT6 tumor bearing BALB/c mouse at 10 to 20 uCi after 30 mins; type: ADME, organism-based, Bone element; conditions: in vivo, 0.5 h; summary of the method: as §1
# Bone [36] = assay: Biodistribution in bone of mouse EMT6 tumor bearing BALB/c mouse at 10 to 20 uCi after 60 mins; type: ADME, organism-based, Bone element; conditions: in vivo, 1 h; summary of the method: as §1
# Bone [37] = assay: Biodistribution in bone of mouse EMT6 tumor bearing BALB/c mouse at 10 to 20 uCi after 120 mins; type: ADME, organism-based, Bone element; conditions: in vivo, 2 h; summary of the method: as §1
# EMT6 [38] = assay: Biodistribution in tumor of mouse EMT6 tumor bearing BALB/c mouse at 10 to 20 uCi after 5 mins; type: ADME, organism-based; conditions: emt6, 5 min; summary of the method: as §1
# EMT6 [39] = assay: Biodistribution in tumor of EMT6 tumor bearing BALB/c mouse 10 to 20 uCi after 30 mins; type: ADME, organism-based; conditions: emt6, 0.5 h; summary of the method: as §1
# EMT6 [40] = assay: Biodistribution in tumor of mouse EMT6 tumor bearing BALB/c mouse at 10 to 20 uCi after 60 mins; type: ADME, organism-based; conditions: emt6, 1 h; summary of the method: as §1
# EMT6 [41] = assay: Biodistribution in tumor of mouse EMT6 tumor bearing BALB/c mouse at 10 to 20 uCi after 120 mins; type: ADME, organism-based; conditions: emt6, 2 h; summary of the method: as §1
# [42] = Decrease in tumor to muscle ratio of the drug in mouse EMT6 tumor bearing BALB/c mouse after 1 hr in presence of YUN-143; type: ADME; parameters: scale not given: the % may be the effect or the level left
# Summary of the method: (§2)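 Blocking: 18F tracer coinjected i.v. with 1 mg/kg cold YUN-143 (σ1/σ2 ligand) into EMT-6 tumor-bearing female Balb/c mice; sacrificed at 60 min; tumor/muscle and tumor/fat ratios from %ID/g of gamma-counted tissues.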
# [43] = Decrease in tumor to fat ratio of the drug in mouse EMT6 tumor bearing BALB/c mouse after 1 hr in presence of YUN-143; type: ADME; parameters: scale not given: the % may be the effect or the level left; summary of the method: as §2
smiles,measurement,setting,value
COc1cc2c(cc1OC)CN(CCCCNC(=O)c1cc(C)ccc1OCC[18F])CC2,Ratio,[1],8
same,Drug uptake,Blood [2],2.49 % ID/g
same,Drug uptake,Blood [3],1.16 % ID/g
same,Drug uptake,Blood [4],0.56 % ID/g
same,Drug uptake,Blood [5],0.35 % ID/g
same,Drug uptake,Lung [6],10.26 % ID/g
same,Drug uptake,Lung [7],2.36 % ID/g
same,Drug uptake,Lung [8],0.88 % ID/g
same,Drug uptake,Lung [9],0.43 % ID/g
same,Drug uptake,Liver [10],23.33 % ID/g
same,Drug uptake,Liver [11],10.51 % ID/g
same,Drug uptake,Liver [12],4.14 % ID/g
same,Drug uptake,Liver [13],2.05 % ID/g
same,Drug uptake,Kidney [14],29.18 % ID/g
same,Drug uptake,Kidney [15],6.86 % ID/g
same,Drug uptake,Kidney [16],2.51 % ID/g
same,Drug uptake,Kidney [17],0.87 % ID/g
same,Drug uptake,Muscle tissue [18],1.86 % ID/g
same,Drug uptake,Muscle tissue [19],0.7 % ID/g
same,Drug uptake,Muscle tissue [20],0.34 % ID/g
same,Drug uptake,Muscle tissue [21],0.24 % ID/g
same,Drug uptake,Adipose tissue [22],1.95 % ID/g
same,Drug uptake,Adipose tissue [23],0.59 % ID/g
same,Drug uptake,Adipose tissue [24],0.22 % ID/g
same,Drug uptake,Adipose tissue [25],0.08 % ID/g
same,Drug uptake,Heart [26],3.73 % ID/g
same,Drug uptake,Heart [27],1.15 % ID/g
same,Drug uptake,Heart [28],0.55 % ID/g
same,Drug uptake,Heart [29],0.27 % ID/g
same,Drug uptake,Brain [30],0.76 % ID/g
same,Drug uptake,Brain [31],0.27 % ID/g
same,Drug uptake,Brain [32],0.18 % ID/g
same,Drug uptake,Brain [33],0.12 % ID/g
same,Drug uptake,Bone [34],2.49 % ID/g
same,Drug uptake,Bone [35],0.96 % ID/g
same,Drug uptake,Bone [36],0.55 % ID/g
same,Drug uptake,Bone [37],0.45 % ID/g
same,Drug uptake,EMT6 [38],3.67 % ID/g
same,Drug uptake,EMT6 [39],2.54 % ID/g
same,Drug uptake,EMT6 [40],1.14 % ID/g
same,Drug uptake,EMT6 [41],0.64 % ID/g
same,Activity,[42],50%
same,Activity,[43],50%
